How the values were obtained:
[1] = molecular target: T1, Sterol O-acyltransferase 1 (Homo sapiens, UniProt P35610); experiment: Inhibition of N-terminal FLAG-tagged full-length human ACAT1 expressed in recombinant baculovirus infected Sf21 cells using [1-14C]-oleoyl-CoA and cholesterol as substrate incubated for 40 mins by TLC analysis
T1 sequence (P35610 whole entry): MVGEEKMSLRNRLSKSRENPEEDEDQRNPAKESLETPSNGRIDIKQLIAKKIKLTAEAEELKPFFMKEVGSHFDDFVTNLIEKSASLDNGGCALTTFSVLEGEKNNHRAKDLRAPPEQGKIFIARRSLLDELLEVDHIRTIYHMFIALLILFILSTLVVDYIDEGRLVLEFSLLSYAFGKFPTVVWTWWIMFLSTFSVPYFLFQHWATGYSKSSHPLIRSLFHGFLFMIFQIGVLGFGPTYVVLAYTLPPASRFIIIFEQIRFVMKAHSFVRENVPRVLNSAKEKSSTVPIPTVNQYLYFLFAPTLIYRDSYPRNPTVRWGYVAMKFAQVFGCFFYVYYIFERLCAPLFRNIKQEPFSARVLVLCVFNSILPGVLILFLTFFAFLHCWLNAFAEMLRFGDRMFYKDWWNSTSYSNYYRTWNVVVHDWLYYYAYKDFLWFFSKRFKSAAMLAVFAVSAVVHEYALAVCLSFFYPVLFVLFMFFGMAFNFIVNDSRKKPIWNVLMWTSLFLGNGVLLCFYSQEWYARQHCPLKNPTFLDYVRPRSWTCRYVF
How it was run: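 Sf-21 insect cell membranes from baculovirus infection, prepared in pH 7.4 phosphate/sucrose/KCl buffer. Enzyme at 30 µg/mL reacted with 5 µM [1-14C]-oleoyl-CoA and 100 µM cholesterol for 40 min at 32 °C. Lipids extracted by modified Bligh & Dyer, separated on silica TLC (hexane/ethyl ether/acetic acid), and radioactivity imaged.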

[2] = 1-Octanol/aqueous buffer partition coefficient, logD of the compound at pH 7.4 by HPLC analysis; format: physicochemical
CYP2D6 = CYP2D6 (Homo sapiens, UniProt P10635); experiment: Reversible inhibition of CYP2D6 in human liver microsomes using dextromethorphan as substrate at 10 uM incubated for 10 mins by LC/MS/MS analysis relative to control; format: ADME, Microsome; conditions: probe dextromethorphan
CYP2D6, sequence (P10635 whole entry, canonical isoform): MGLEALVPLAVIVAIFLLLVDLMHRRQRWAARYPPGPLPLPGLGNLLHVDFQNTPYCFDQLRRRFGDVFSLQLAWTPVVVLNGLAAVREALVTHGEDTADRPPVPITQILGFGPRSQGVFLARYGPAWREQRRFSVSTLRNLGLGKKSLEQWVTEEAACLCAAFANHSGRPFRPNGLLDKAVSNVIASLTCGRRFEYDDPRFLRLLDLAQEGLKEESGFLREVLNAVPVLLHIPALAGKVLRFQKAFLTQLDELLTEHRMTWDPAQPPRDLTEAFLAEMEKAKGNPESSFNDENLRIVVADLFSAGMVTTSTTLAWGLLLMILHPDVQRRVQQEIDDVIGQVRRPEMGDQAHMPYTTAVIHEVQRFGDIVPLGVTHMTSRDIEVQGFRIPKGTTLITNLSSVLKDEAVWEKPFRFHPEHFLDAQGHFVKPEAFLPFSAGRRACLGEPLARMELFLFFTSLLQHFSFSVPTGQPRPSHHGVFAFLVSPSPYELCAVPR
How it was run: (§1)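 Human liver microsomes at 0.1 mg/mL incubated 10 min at 37 °C with isoform-specific substrate and 10 µM test compound. Pairs: 1A2 tacrine/1-hydroxytacrine; 2C8 paclitaxel/6α-hydroxypaclitaxel; 2C9 tolbutamide/4-hydroxytolbutamide; 2D6 dextromethorphan/dextrorphan; 3A4 midazolam/1'-hydroxymidazolam. Stopped with acetonitrile/water; metabolite measured by LC/MS/MS.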

CYP1A2 = molecular target: T2, CYP1A2 (Homo sapiens, UniProt P05177); experiment: Reversible inhibition of CYP1A2 in human liver microsomes using tacrine as substrate at 10 uM incubated for 10 mins by LC/MS/MS analysis relative to control; format: ADME, Microsome; conditions: probe tacrine; how it was run: as §1
T2 sequence (P05177 whole entry): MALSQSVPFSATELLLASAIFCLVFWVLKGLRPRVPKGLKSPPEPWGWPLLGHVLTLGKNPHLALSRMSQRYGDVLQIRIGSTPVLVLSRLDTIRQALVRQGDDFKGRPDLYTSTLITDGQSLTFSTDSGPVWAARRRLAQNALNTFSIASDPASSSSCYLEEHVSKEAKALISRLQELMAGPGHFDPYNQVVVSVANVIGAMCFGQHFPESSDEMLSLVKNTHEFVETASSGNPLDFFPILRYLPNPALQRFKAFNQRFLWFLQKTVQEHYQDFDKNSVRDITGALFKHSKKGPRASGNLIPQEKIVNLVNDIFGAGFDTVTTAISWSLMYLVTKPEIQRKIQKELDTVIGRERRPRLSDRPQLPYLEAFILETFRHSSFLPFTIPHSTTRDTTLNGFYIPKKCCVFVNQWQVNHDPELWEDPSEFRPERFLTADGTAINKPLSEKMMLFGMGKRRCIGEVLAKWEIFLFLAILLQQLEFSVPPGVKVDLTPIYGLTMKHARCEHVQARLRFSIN

CYP2C8 = molecular target: T3, CYP2C8 (Homo sapiens, UniProt P10632); experiment: Reversible inhibition of CYP2C8 in human liver microsomes using paclitaxel as substrate at 10 uM incubated for 10 mins by LC/MS/MS analysis relative to control; format: ADME, Microsome; conditions: probe paclitaxel; how it was run: as §1
T3 sequence (P10632 whole entry): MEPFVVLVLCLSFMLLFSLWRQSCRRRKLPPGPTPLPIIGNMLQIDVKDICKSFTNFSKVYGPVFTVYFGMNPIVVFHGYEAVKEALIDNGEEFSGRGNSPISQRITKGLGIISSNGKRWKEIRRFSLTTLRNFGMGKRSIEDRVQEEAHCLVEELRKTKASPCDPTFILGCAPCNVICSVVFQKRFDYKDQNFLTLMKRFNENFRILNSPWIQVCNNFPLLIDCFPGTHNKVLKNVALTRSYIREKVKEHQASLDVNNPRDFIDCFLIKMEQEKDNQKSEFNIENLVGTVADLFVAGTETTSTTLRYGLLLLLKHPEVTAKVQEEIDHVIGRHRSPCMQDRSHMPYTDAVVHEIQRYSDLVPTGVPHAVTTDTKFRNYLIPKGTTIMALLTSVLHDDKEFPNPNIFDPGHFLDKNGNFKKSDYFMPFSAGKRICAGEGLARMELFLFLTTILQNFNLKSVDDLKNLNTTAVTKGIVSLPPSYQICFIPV

[3] = Oral bioavailability in mouse at 1 mg/kg administered as cassette dose by LC/MS/MS analysis; format: ADME, organism-based; conditions: in vivo
How it was run: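 Non-fasted mice dosed by cassette, iv 0.1 mg/kg or po 1 mg/kg suspended in 0.5% methylcellulose aqueous solution; plasma obtained from blood by centrifugation, deproteinized with acetonitrile, and compound concentrations measured by LC/MS/MS.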

[4] = Permeability of compound at pH 7.4 by PAMPA assay; format: ADME; conditions: read-out: permeability
How it was run: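 Passive permeability measured by PAMPA at pH 7.4.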

IC50 [1]: > 10 µM
logD [2]: 2.8
inhibition at 10 min, 10 µM (CYP2D6): < 10%
inhibition at 10 min, 10 µM (CYP1A2): < 10%
inhibition at 10 min, 10 µM (CYP2C8): 32%
bioavailability [3]: 50%
Papp [4]: 16.6 ×10⁻⁶ cm/s
Structure (SMILES): Cn1nc(C(F)(F)F)cc1-c1cnc(N2CCc3cc(S(=O)(=O)Nc4c(F)cc(Cl)cc4F)cc(N4CCCC4=O)c32)nc1 [TP-020]

From ChEMBL document CHEMBL5678813, “Optimization of a novel series of N-phenylindoline-5-sulfonamide-based acyl CoA:monoacylglycerol acyltransferase-2 inhibitors: Mitigation of CYP3A4 time-dependent inhibition and phototoxic liabilities” (Bioorg Med Chem, 2015)
